Reference: ChEMBL document CHEMBL1139586, “A linear discrimination analysis based virtual screening of trichomonacidal lead-like compounds: outcomes of in silico studies supported by experimental results” (2005)

What was measured:
Format in all cases: functional
[1] = tested on: Trichomonas vaginalis; experiment: In vitro cytostatic activity against Trichomonas vaginalis at a dose of 1 ug/ml after 48 hours
How it was run: (§1)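 T. vaginalis JH31A cultured in modified Diamond medium plus equine serum, 37 °C, 5% CO2. Compounds added at 100, 10 and 1 µg/ml 6 h post-seeding (0 h). Neubauer-chamber counts of viable parasites at 24 and 48 h. Cytostatic activity is the percentage growth inhibition relative to untreated controls.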

[2] = tested on: Trichomonas vaginalis; experiment: In vitro cytostatic activity against Trichomonas vaginalis at a dose of 10 ug/ml after 48 hours; how it was run: as §1
[3] = tested on: Trichomonas vaginalis; experiment: In vitro cytocidal activity against Trichomonas vaginalis at a dose of 100 ug/ml after 24 hours
How it was run: (§2)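 T. vaginalis strain JH31A grown in modified Diamond medium with equine serum at 37 °C, 5% CO2. Test agents added 6 h after seeding (0 h). Viable protozoa counted by Neubauer chamber after 24 and 48 h incubation at 37 °C. Cytocidal activity is the percentage reduction in viable organisms relative to untreated controls, from microscopic counts.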

[4] = tested on: Trichomonas vaginalis; experiment: In vitro cytocidal activity against Trichomonas vaginalis at a dose of 100 ug/ml after 48 hours; how it was run: as §2
[5] = tested on: Trichomonas vaginalis; experiment: In vitro cytostatic activity against Trichomonas vaginalis at a dose of 10 ug/ml after 24 hours; how it was run: as §1
[6] = tested on: Trichomonas vaginalis; experiment: In vitro cytostatic activity against Trichomonas vaginalis at a dose of 1 ug/ml after 24 hours; how it was run: as §1
[7] = tested on: Trichomonas vaginalis; experiment: In vitro cytocidal activity against Trichomonas vaginalis at a dose of 10 ug/ml after 48 hours; how it was run: as §2
[8] = tested on: Trichomonas vaginalis; experiment: In vitro cytocidal activity against Trichomonas vaginalis at a dose of 2 mg/ml after 48 hours; how it was run: as §2
[9] = tested on: Trichomonas vaginalis; experiment: In vitro cytocidal activity against Trichomonas vaginalis at a dose of 2 mg/ml after 24 hours; how it was run: as §2
[10] = tested on: Trichomonas vaginalis; experiment: In vitro cytocidal activity against Trichomonas vaginalis at a dose of 0.5 mg/ml after 24 hours; how it was run: as §2
[11] = tested on: Trichomonas vaginalis; experiment: In vitro cytocidal activity against Trichomonas vaginalis at a dose of 1 mg/mL after 48 hours; how it was run: as §2
[12] = tested on: Trichomonas vaginalis; experiment: In vitro cytocidal activity against Trichomonas vaginalis at a dose of 0.5 mg/ml after 48 hours; how it was run: as §2
[13] = tested on: Trichomonas vaginalis; experiment: In vitro cytocidal activity against Trichomonas vaginalis at a dose of 1 mg/mL after 24 hours; how it was run: as §2
[14] = tested on: Trichomonas vaginalis; experiment: In vitro cytostatic activity against Trichomonas vaginalis at a dose of 100 ug/ml after 48 hours; how it was run: as §1
[15] = tested on: Trichomonas vaginalis; experiment: In vitro cytostatic activity against Trichomonas vaginalis at a dose of 100 ug/ml after 24 hours; how it was run: as §1

SMILES | Cytostatic activity [1] [%] | Cytostatic activity [2] [%] | Cytocidal activity [3] [%] | Cytocidal activity [4] [%] | Cytostatic activity [5] [%] | Cytostatic activity [6] [%] | Cytocidal activity [7] [%] | Cytocidal activity [8] [%] | Cytocidal activity [9] [%] | Cytocidal activity [10] [%] | Cytocidal activity [11] [%] | Cytocidal activity [12] [%] | Cytocidal activity [13] [%] | Cytostatic activity [14] [%] | Cytostatic activity [15] [%]
CN1C(=O)C[N+](C)(C)c2ccc([N+](=O)[O-])cc21.[Cl-] | 0.78 | 1.13 | 100 | 100 | 72.85 | 0.17 | – | – | – | – | – | – | – | – | –
O=C1Nc2cc([N+](=O)[O-])ccc2N2CCCCC12 (centres undefined) | 0 | 75.15 | 98.43 | 100 | 57.45 | 0 | – | – | – | – | – | – | – | – | –
CN1CC(=O)N(C)c2cc([N+](=O)[O-])ccc21 | 0 | – | 100 | 100 | 71.11 | 0 | 92.03 | – | – | – | – | – | – | – | –
CN1C(=O)CN(CCCCCCl)c2ccc([N+](=O)[O-])cc21 | 69.96 | – | 100 | 100 | 72.68 | 0 | 93.94 | – | – | – | – | – | – | – | –
Cc1ncc([N+](=O)[O-])n1CCO [METRONIDAZOLE] | – | – | – | – | – | – | – | 100 | 99.63 | 98.19 | 99.72 | 98.79 | 99.18 | – | –
CN1CC(=O)Nc2cc([N+](=O)[O-])ccc21 | 8.32 | 13.97 | 100 | 100 | 59.05 | 0 | – | – | – | – | – | – | – | – | –
O=C1Nc2cc([N+](=O)[O-])ccc2N2Cc3ccccc3CC12 (centres undefined) | 0 | 37.15 | – | – | 51.82 | 0 | – | – | – | – | – | – | – | 81.25 | 85.53
O=C1CN(CCCCCCCl)c2ccc([N+](=O)[O-])cc2N1 | 0 | 30.56 | 99.15 | 99.83 | 79.28 | 8.76 | – | – | – | – | – | – | – | – | –
O=C1Nc2cc([N+](=O)[O-])ccc2N2CCCC12 (centres undefined) | 17.32 | 54.22 | 59.99 | 100 | 33.48 | 11.09 | – | – | – | – | – | – | – | – | –
